Measured values of several laboratories.
Lines come from different studies, so protocols differ.

SMILES | system | setting | AUC(0-inf)
CNCCN(C)c1cc(C#N)cc(CCc2cc(C)cc(N)n2)c1 | male BALB/c mouse, plasma | oral, 10 mg/kg | 182 ng·h/mL
CC(C)(C)c1ccc(O)c(CN(Cc2cc(C(C)(C)C)ccc2O)C2CCC(NC(N)=O)CC2)c1 (stereo not drawn) | male C57BL/6 mouse, plasma | intraperitoneal, 25 mg/kg, single dose | 16600 ng·h/mL
Cc1nc(-c2cnc(NC(C)C)n(C)c2=O)ccc1Oc1ccnc(-c2cnn(C)c2)c1 | female mouse, plasma | oral, 7.5 mg/kg, single dose | 80400 ng·h/mL
COc1cc(OC)c2nccc(N3CCc4c(cc(Cn5ccnc5)cc4-c4cn(C)nc4C(F)(F)F)C3=O)c2c1 | male CD-1 mouse, plasma | oral, 50 mg/kg | 60600 ng·h/mL
Cc1ccc(NC(=O)c2ccc(CN3CCN(C)CC3)cc2)cc1Nc1nccc(-c2cncc(-c3oncc3C)c2)n1 | male C57BL/6 mouse, brain | oral, 100 mg/kg/day | 1200 ng·h/mL
CNC(=O)c1cc(OC)cc2c(N3CCc4c(cc(Cn5ccnc5)cc4-c4cn(C)nc4C(F)(F)F)C3=O)ccnc12 | male CD-1 mouse, plasma | intravenous, 3 mg/kg | 3300 ng·h/mL
COc1nc(-c2cc(C)c(N[C@@H](C)c3c(F)cc(F)cc3F)nn2)ccc1-n1cnc(C)c1 | male CD-1 mouse, plasma | intravenous, 1 mg/kg, single dose | 2500 ng·h/mL
CC=Cc1ccc(O)c(OC)c1 | mouse, plasma | intranasal, 100 mg/kg | 10100 ng·h/mL
CN1C(=O)c2ccccc2[S@+]([O-])c2ccc(C(=O)NCCc3cccs3)cc21 | male C57BL/6 mouse, plasma | intraperitoneal, 30 mg/kg, single dose | 7840 ng·h/mL
COc1ccc2nccc(N3CCc4c(cc(Cn5ccnc5)cc4-c4cn(C)nc4C(F)(F)F)C3=O)c2c1 | male CD-1 mouse, plasma | oral, 50 mg/kg | 33800 ng·h/mL
Cc1cc(Nc2ccc(S(F)(F)(F)(F)F)cc2)n2ccnc2n1 | male Swiss mouse, plasma | oral, 100 mg/kg, single dose | 154 µM·h
CCc1cc(OC)c2nccc(N3CCc4c(cc(Cn5ccnc5)cc4-c4cn(C)nc4C(F)(F)F)C3=O)c2c1 | male CD-1 mouse, plasma | oral, 50 mg/kg | 108000 ng·h/mL
O=S(=O)(c1ccc(-c2ccc3nccc(Nc4ccncn4)c3c2)cc1)N1CCOCC1 | female BALB/c mouse, plasma | intraperitoneal, 10 mg/kg | 9520 ng·h/mL
COc1cc2c(Nc3ccc(Cl)c(Cl)c3F)ncnc2cc1OC[C@@H]1C[C@@H]2CN(C)C[C@@H]2C1 | FVB mouse, plasma | oral, 70 mg/kg, single dose | 83000 ng·h/mL
c1ccc(-c2nc(N3CCC(c4ccccn4)C3)c3ccccc3n2)nc1 (stereo not drawn) | female BALB/c mouse, plasma | oral, 50 mg/kg | 10500 ng·h/mL
CC[C@H](C)[C@@H]1NC(=O)[C@@](C)(NC(=O)[C@H](CCCNC(=N)N)NC(=O)[C@H](CC(C)C)NC(=O)[C@@H](NC(=O)[C@H](CCC(N)=O)NC(=O)[C@H](CC(C)C)NC(C)=O)[C@@H](C)O)CCCC=CCCC[C@@](C)(C(=O)N[C@@H](CC(C)C)C(=O)N[C@@H](Cc2ccc3ccccc3c2)C(N)=O)NC(=O)[C@H](CCCNC(=N)N)NC(=O)[C@H](CCC(N)=O)NC1=O | male BALB/c mouse, plasma | intraperitoneal, 5 mg/kg | 102000 ng·h/mL
CCc1cc(C(=O)NC)c2nccc(N3CCc4c(cc(Cn5ccnc5)cc4-c4cn(C)nc4C(F)(F)F)C3=O)c2c1 | male CD-1 mouse, plasma | oral, 50 mg/kg | 122000 ng·h/mL
COc1nc(-c2cc(C)c(N[C@@H](C)c3cc(F)cc(F)c3)nn2)ccc1-n1cnc(C)c1 | male CD-1 mouse, plasma | oral, 5 mg/kg, single dose | 13800 ng·h/mL
Cc1ccc2cncc(N3CCc4c(cc(Cn5ccnc5)cc4-c4cn(C)nc4C(F)(F)F)C3=O)c2c1 | male CD-1 mouse, plasma | intravenous, 3 mg/kg | 3870 ng·h/mL
COc1ccc2c(=O)cc(-c3ccccc3)oc2c1O | male CD-1 mouse, plasma | oral, 50 mg/kg | 1.67 ng·h/mL
Cc1noc(C)c1-c1ccc2nc(-c3cnn(CCO)c3)nc(N3CCOCC3c3ccccc3)c2c1 (stereo not drawn) | CD-1 mouse, plasma | intravenous, 2 mg/kg | 1760 ng·h/mL
